The text below walks through data of ChEMBL document CHEMBL2375304, “Synthesis and anticancer activity of novel 2-pyridyl hexahyrocyclooctathieno[2,3-d]pyrimidine derivatives” (2013).

Type in all cases: functional
Test [1] has as its system SR. The experiment in a line: Growth inhibition of human SR cells at 10^-5 M after 48 hrs by Sulforhodamine B assay relative to control. The settings on record: read-out: GI. Summed up: (§1)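 Single-dose primary screen at 10⁻⁵ M across 49 lines. Cells were plated 24 h beforehand, with a TCA-fixed time-zero plate, then exposed 48 h at 37 °C, 5% CO2. Cells were fixed with cold TCA, stained with SRB and read at 515 nm. Percent growth was calculated against time-zero and untreated-control absorbances.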
On the technique in general: Sulforhodamine B stains cellular protein and so reports cell mass.

Test [2] deals with HL-60(TB). The experiment in a line: Growth inhibition of human HL-60(TB) cells at 10^-5 M after 48 hrs by Sulforhodamine B assay relative to control. The note with it: HL-60, 48 h, read-out: GI. Summed up: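 First-stage single-dose screen at 10⁻⁵ M. Cells pre-incubated 24 h at 37 °C, 5% CO2, then exposed to drug for 48 h. Settled cells fixed with TCA (final 16%), SRB-stained and read at 515 nm. Percentage growth inhibition is derived from treated, untreated control and time-zero absorbances.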

Test [3] relates to MOLT-4. Description: Growth inhibition of human MOLT4 cells at 10^-5 M after 48 hrs by Sulforhodamine B assay relative to control. The note with it: MOLT-4, 48 h, read-out: GI. The essentials: as §1
Test [4] concerns HOP-62. The experiment in a line: Growth inhibition of human HOP62 cells at 10^-5 M after 48 hrs by Sulforhodamine B assay relative to control. The note with it: HOP-62, 48 h, read-out: GI. Summed up: (§2)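 Single-dose screen at 10⁻⁵ M. Cells are preincubated 24 h at 37 °C in 5% CO2, then exposed to the compound, diluted from a DMSO stock into medium with gentamicin, for 48 h. Adherent cells are fixed with cold TCA (final 10%) and suspension cells with TCA (final 16%). Cells are stained with 0.4% SRB in 1% acetic acid and bound dye is read at 515 nm. Percent growth inhibition is taken against control wells and time-zero plates.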

Test [5] deals with SF-295. The experiment in a line: Growth inhibition of human SF295 cells at 10^-5 M after 48 hrs by Sulforhodamine B assay relative to control. The note with it: SF-295, 48 h, read-out: GI. Summed up: as §1
Test [6] concerns DU-145. The experiment in a line: Growth inhibition of human DU145 cells at 10^-5 M after 48 hrs by Sulforhodamine B assay relative to control. The settings on record: DU-145, 48 h, read-out: GI. Summed up:
as §2

The test system of test [7] is SW-620. The experiment in a line: Growth inhibition of human SW620 cells at 10^-5 M after 48 hrs by Sulforhodamine B assay relative to control. The note with it: SW-620, 48 h, read-out: GI. The essentials: as §1
For test [8], the system named is MDA-MB-231. The experiment in a line: Growth inhibition of human MDA-MB-231 cells at 10^-5 M after 48 hrs by Sulforhodamine B assay relative to control. The note with it: MDA-MB-231, 48 h, read-out: GI. Summed up: as §2
For test [9], the system named is NCI-H460. Description: Growth inhibition of human NCI-H460 cells at 10^-5 M after 48 hrs by Sulforhodamine B assay relative to control. The settings on record: NCI-H460, 48 h, read-out: GI. Summed up: as §1
Test [10] concerns 786-0. Description: Growth inhibition of human 786-0 cells at 10^-5 M after 48 hrs by Sulforhodamine B assay relative to control. The note with it: 786-0, 48 h, read-out: GI. Summed up: as §2
Test [11] deals with SF-539. Description: Growth inhibition of human SF539 cells after 48 hrs by Sulforhodamine B assay. The settings on record: SF-539, 48 h. Summed up: (§3)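 Cells were preincubated 24 h at 37 °C, 5% CO2, and a time-zero plate was TCA-fixed. Five concentrations were made by serial dilution from a DMSO stock (400-fold the top concentration) and incubated 48 h. Adherent cells were fixed with 10% final TCA and suspension cells with 16%. Plates were stained with 0.4% SRB and read at 515 nm. GI50 is the concentration giving 50% reduction in net protein increase versus control.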

Test [12] concerns DU-145. Description: Growth inhibition of human DU145 cells after 48 hrs by Sulforhodamine B assay. The settings on record: DU-145, 48 h. The essentials: (§4)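 Five-concentration SRB assay using 10-fold or ½-log serial dilutions from a DMSO stock. Exposure is 48 h at 37 °C in 5% CO2 after 24 h preincubation. TCA fixation is followed by SRB staining and a reading at 515 nm. Percentage growth is computed from time-zero, control and treated absorbances. GI50 is the concentration where [(Ti−Tz)/(C−Tz)]×100 = 50, read from the plot against log concentration.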

For test [13], the system named is MCF7. Description: Growth inhibition of human MCF7 cells after 48 hrs by Sulforhodamine B assay. The note with it: MCF7, 48 h. The essentials: as §4
Test [14] concerns OVCAR-4. The experiment in a line: Growth inhibition of human OVCAR4 cells after 48 hrs by Sulforhodamine B assay. The note with it: OVCAR-4, 48 h. The essentials: as §3
Test [15] has as its system A549. Description: Growth inhibition of human A549/ATCC cells after 48 hrs by Sulforhodamine B assay. The note with it: A549, 48 h. The essentials: as §4
Test [16] concerns T47D. The experiment in a line: Growth inhibition of human T47D cells after 48 hrs by Sulforhodamine B assay. The essentials: as §3
The subject of test [17] is UO-31. The experiment in a line: Growth inhibition of human UO31 cells after 48 hrs by Sulforhodamine B assay. The note with it: UO-31, 48 h. The essentials:
(§5)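 Five-concentration stage in the […]-cell-line panel, using 10-fold or ½-log serial dilutions made from a DMSO stock (400-fold). Cells were preincubated 24 h at 37 °C, then drug-exposed 48 h. A time-zero plate was fixed with TCA at dosing, adherent cells were fixed with cold TCA (10% final), and protein was stained with SRB, absorbance 515 nm. GI50 was where [(Ti−Tz)/(C−Tz)]×100 = 50, from the percent growth vs log concentration plot, expressed as log10 GI50.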

The subject of test [18] is U-251. Description: Growth inhibition of human U251 cells after 48 hrs by Sulforhodamine B assay. The settings on record: U-251, 48 h. The essentials: as §5
Test [19] deals with LOX IMVI. Description: Growth inhibition of human LOXIMVI cells after 48 hrs by Sulforhodamine B assay. Summed up:
as §4

The test system of test [20] is HT-29. The experiment in a line: Growth inhibition of human HT-29 cells after 48 hrs by Sulforhodamine B assay. The settings on record: HT-29, 48 h. Summed up: as §4
The test system of test [21] is SK-OV-3. Description: Growth inhibition of human SKOV3 cells after 48 hrs by Sulforhodamine B assay. The settings on record: SK-OV-3, 48 h. The essentials:
as §3

Test [22] relates to HCT-116. The experiment in a line: Growth inhibition of human HCT116 cells after 48 hrs by Sulforhodamine B assay. The settings on record: HCT-116, 48 h. The essentials: as §4
Test [23] in a line: Growth inhibition of human NCI-ADR-RES cells after 48 hrs by Sulforhodamine B assay. Summed up:
as §3

For test [24], the system named is SR. The experiment in a line: Growth inhibition of human SR cells after 48 hrs by Sulforhodamine B assay. The essentials:
as §3

Test [25] concerns Malme-3M. The experiment in a line: Growth inhibition of human MALME-3M cells after 48 hrs by Sulforhodamine B assay. Summed up:
as §4

As to `NNc1nc(-c2ccncc2)nc2sc3c(c12)CCCCCC3`, the inhibition of growth at 10 µM in [1] is 15.7%; in [2] it was 16.4%; in test [3] it was 9.09%; in test [4] it was 4.03%; in test [5], 6.22%; in test [6], -30.4%. Further, the inhibition of growth at 10 µM in test [7] was -8.49%; in test [8] it was 1.46%; in test [9] it was -4.36%; in test [10] it was 18.1%.

As for `Clc1nc(-c2ccncc2)nc2sc3c(c12)CCCCCC3`, the inhibition of growth at 10 µM was 21.4% in test [1]; 3.12% in [2]; 15.6% in test [3]; -9.05% in [4]; 8.02% in [6]; -3.44% in test [7]. Moreover, the inhibition of growth at 10 µM was -6.99% in test [8], -2.59% in test [9] and 0.46% in test [10].

By GI50 is commonly meant the concentration at which growth is held to half of that of the control. Regarding `NNc1nc(-c2ccccn2)nc2sc3c(c12)CCCCCC3`, the 50% growth inhibitory concentration (GI50) in test [11] is 11 µM; in test [12] it was 9.55 µM; in test [13] it was 3.8 µM; in [14], 10.5 µM; in test [15], 3.16 µM; in test [16], 5.01 µM. Further, the concentration for 50% growth inhibition (GI50) in [17] was 1.02 µM; in [18], 4.47 µM; in test [19], 6.17 µM; in [20], 5.5 µM; in test [21] it was 30.9 µM; in test [22], 3550 nM. The 50% growth inhibitory concentration (GI50) in test [23] is 457 nM; in test [24], 3.98 µM.

In the case of `O=c1[nH]c(-c2ccncc2)nc2sc3c(c12)CCCCCC3`, the GI50 in [11], in test [12], in test [13], in [15], in test [25] and in test [17] was more than 100 µM in each case. Also, the GI50 in test [18], in [19], in [20] and in [24] was more than 100 µM each time.

As to `Clc1nc(-c2ccccn2)nc2sc3c(c12)CCCCCC3`, the inhibition of growth at 10 µM is 33.7% in test [1]; 3.98% in [2]; 32.3% in [3]; 13.4% in [4]; 77.5% in test [6]; -2.34% in test [7]. Besides, the inhibition of growth at 10 µM in [8] is -16.9%; in [9], 9.1%; in test [10] it was 1.61%.

As to `O=c1[nH]c(-c2ccccn2)nc2sc3c(c12)CCCCCC3`, the GI50 in [11] was 7.76 µM; in test [12], 6.76 µM; in test [13], 2.45 µM; in test [14], 5.89 µM; in [15], 2.57 µM; in test [16], 5.5 µM. Further, the concentration for 50% growth inhibition (GI50) in test [17] was 5.89 µM; in test [18], 2.14 µM; in [19], 1.1 µM; in test [20], 7.76 µM; in [21], more than 100 µM; in [22], 1380 nM. In addition, the GI50 in [23] is 955 nM; in test [24], 0.871 µM.
